Assay outcomes (PubChem)
Hits are enriched below; roughly 3% of the tested compounds scored in any of these assays.
JMJD2C inh = inhibitors of GASC-1 histone demethylase, primary screen, biochemical, fluorescence, DELFIA europium | Lysine-specific demethylase 4C (Homo sapiens), Q9H3R0 | GST-JMJD2C(1-420) H3K9me3 demethylation | inhibition, % at 2.35 µM | actives 0.069% (n = 330,000) | AID 2099, 2009;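 active means more than half of a compound's replicate wells show inhibition beyond 50%, single wells judged on their own value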;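 further: signal counts dimethyl H3K9 product captured on neutravidin plate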
Target sequence (Q9H3R0 1-420 limits assumed): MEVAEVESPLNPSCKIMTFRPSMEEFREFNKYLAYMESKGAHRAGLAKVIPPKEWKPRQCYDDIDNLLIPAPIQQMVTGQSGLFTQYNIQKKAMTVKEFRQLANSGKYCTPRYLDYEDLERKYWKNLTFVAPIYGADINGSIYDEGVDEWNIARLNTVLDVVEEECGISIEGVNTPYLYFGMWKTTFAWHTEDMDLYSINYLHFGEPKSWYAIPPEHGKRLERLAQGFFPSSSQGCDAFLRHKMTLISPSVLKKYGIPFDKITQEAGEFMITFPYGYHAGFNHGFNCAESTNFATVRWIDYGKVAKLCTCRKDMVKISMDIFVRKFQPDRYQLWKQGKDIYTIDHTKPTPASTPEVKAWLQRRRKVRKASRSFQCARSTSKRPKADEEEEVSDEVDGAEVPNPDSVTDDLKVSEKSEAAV
NR3A LBD binder = binders of NR3A ligand-binding domain, primary screen, biophysical, differential scanning fluorimetry, uHTS; NR3A LBD differential scanning fluorimetry, Tm shift; 0% = protein alone, 100% = glycine-bound protein; Tm shift relative to glycine control, % at 25 µM; actives 2.5% (n = 340,000); AID 1259313, 2017;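 active means melting temperature shift of at least 10% of the positive control shift, at one fixed dose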
aDG glyco up = activators of alpha-DG glycosylation, primary screen, uHTS, Pro5-aDG cells, AlphaScreen. alpha-DG glycosylation AlphaScreen (IIH6); 0% Pro5, 100% B10-LARGE cell signal. activation, % at 10 µM. actives 0.22% (n = 360,000). AID 624168, 2012;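 active means activation of at least 8% versus controls, or a plate z-score of at least 8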;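 further: Pro5 are CHO cells carrying HIG-tagged alpha-DG that lacks glycosylation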
Lipid droplet = inhibitors of hepatocyte lipid droplet formation, primary screen, imaging, high-throughput imaging, BODIPY stain; AID 1656, 2009; AML12 mouse hepatocytes, oleate lipid droplets; inhibition, % at 6.5 µM; actives 0.4% (n = 240,000);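 active means lipid droplet intensity inhibited by at least 50%, with more than 500 cells counted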
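Material – mouse AML12 hepatocyte cell line, fixed after treatment · Compound dosing – one dose, 6.5 µM compound · Times – compound with oleate, overnight · Measured by – Image-based BODIPY and DAPI two-channel analysis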
NPR2 activator = human GC-B receptor activators, primary screen, HEK293 GC-B cells, cGMP TR-FRET, EC30 CNP; Atrial natriuretic peptide receptor 2 (Homo sapiens), P20594; 0% at EC30 CNP, 100% saturating CNP; activation, % at 10 µM; actives 0.11% (n = 370,000); AID 1920062, 2024;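 active means activation at 10 µM reaching about 35% in either raw or pattern-adjusted values, limit read from the data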
GC-A act = GC-A stimulated cGMP production enhancers – HEK293 GC-A cells, cGMP TR-FRET, EC30 ANP, primary screen; 0% at EC30 ANP, 100% saturating ANP; actives 0.14% (n = 370,000); activation, % at 10 µM; Atrial natriuretic peptide receptor 1 (Homo sapiens), P16066; in the data active means activation above about 40%
Of the large screens only hits and unclear results are named; the others gave an inactive call.

Cc1ccc(C)c(NC(=O)c2ccc3c(c2)N(Cc2ccc(F)cc2)C(=O)CS3=O)c1 (stereo not drawn)	none
COC(=O)c1cnn(-c2ccc(C)c(C)c2)c1-n1cccc1	NR3A LBD binder 11.1
COC(=O)[C@@H]1C[C@@]2(c3ccccc3)c3ccccc3N(S(=O)(=O)c3ccccc3)[C@H]2N1C(=O)CNC1CCCCC1	none (no result: JMJD2C inh, NR3A LBD binder, aDG glyco up, Lipid droplet)
CCCn1cnnc1CNC(=O)[C@@H](Cc1ccccc1)NC(=O)[C@H]1O[C@@H](n2ccc(=O)[nH]c2=O)[C@H](O)[C@@H]1O	none (no result: JMJD2C inh, NR3A LBD binder, aDG glyco up, Lipid droplet)
COc1ccc(C2=Nn3c(nnc3-c3ccccc3F)SC2)cc1OCC1CC1	none (no result: Lipid droplet)
COc1ccc(NS(=O)(=O)c2ccc(N3CCCC3)c(NC(=S)Nc3ccc(SC(F)F)cc3)c2)cc1	NR3A LBD binder 12
CCCCc1cccc2[nH]cc(C)c12	none (no result: JMJD2C inh, NR3A LBD binder, aDG glyco up, Lipid droplet)
Cc1nc(SCC(=O)Nc2nnc(C(C)C)s2)n[nH]1	none
Cc1cccc(CN2CCN(C3CN(Cc4ccc(F)cc4)S(=O)(=O)C3)CC2)c1 (stereo not drawn)	none (no result: JMJD2C inh, NR3A LBD binder, Lipid droplet)
COc1cc2nc(SCc3ccc(C(F)(F)F)cc3)n(Cc3cccs3)c(=N)c2cc1OC	NR3A LBD binder 24
COc1ccc(C(C(=O)N(C)C2CCCC2)N(Cc2ccc(F)cc2)C(=O)c2sccc2Cl)cc1OC (stereo not drawn)	none (no result: JMJD2C inh, NR3A LBD binder, aDG glyco up, Lipid droplet)
CSc1nc2ccc(NC(=O)c3ccc(F)c(F)c3)cc2s1	NR3A LBD binder 28
O=C(NCc1cccc(F)c1)c1ccc(N2C(=O)Cn3c(cc4sccc43)C2=O)cc1	NR3A LBD binder 17
NC(=O)CCCn1c(C(=O)c2cc(Cl)c(N)c(Cl)c2)c2ccc(C(F)(F)F)cc2[n+]1[O-]	NPR2 activator 84 (no result: Lipid droplet)
CNc1nc2c(-c3ccc(Cl)cc3)nnn2c2ccccc12	none
COc1ccc(CN2C[C@]3(C=C(C)Cn4c(=O)n(-c5ccccc5)c(=O)n43)N(C(=O)OCc3ccccc3)C2=NC(=O)c2ccccc2)c(OC)c1	none (no result: JMJD2C inh, NR3A LBD binder, aDG glyco up, Lipid droplet)
O=C(Nc1ccc(S(=O)(=O)N2CCCC2)cc1)c1cccc(OC(F)F)c1	NR3A LBD binder 19 (no result: Lipid droplet)
CN(Cc1ccccc1)S(=O)(=O)c1cccc(C(=O)OCc2cccc(C(F)(F)F)c2)c1	none (no result: JMJD2C inh, NR3A LBD binder, aDG glyco up, Lipid droplet)
CNC(=O)CC1C(=O)N(Cc2ccccc2)C(=S)N1NC(=O)c1cccc(F)c1 (stereo not drawn)	NR3A LBD binder 14
O=C(N/N=C/c1c[nH]c2ccc(Br)cc12)C1CC1	NR3A LBD binder 10
Cc1cc(N/N=C/c2ccc(O)c(C)c2O)nc(-c2ccccc2O)n1	NR3A LBD binder 32
COc1ccc(Nc2ccc(Cl)nn2)cc1	none (no result: Lipid droplet)
COc1ccc(NC2c3ccccc3C(=O)N2c2cccnc2)cc1 (stereo not drawn)	none
O=C(Nc1cccc(-c2nc3ccccc3s2)c1)c1cccs1	NR3A LBD binder 12
Cc1ccc(C(=O)O)cc1-c1ccc(C=C2C(=O)c3ccccc3C2=O)o1	NR3A LBD binder 10.1
CC(C)C(NS(=O)(=O)c1c(Cl)cccc1Cl)C(=O)OCC(=O)c1c[nH]c2ccccc12 (stereo not drawn)	NR3A LBD binder 23.3
COc1ccc(CCN2C(=O)c3ccccc3C2c2nnnn2Cc2ccccc2)cc1OC (stereo not drawn)	none (no result: JMJD2C inh, NR3A LBD binder, Lipid droplet)
COc1cc(/C=N/Nc2ncnc3sc4c(c23)CCC4)ccc1O	NR3A LBD binder 29
COc1ccccc1C=NNC(=O)CSc1nc2ccccc2n1Cc1ccc(Cl)cc1	none (no result: JMJD2C inh, NR3A LBD binder, aDG glyco up, Lipid droplet)
CC(=O)Nc1ccc(S(=O)(=O)N(C)CC(=O)OCC(=O)N2CCCC2=O)cc1	NR3A LBD binder 17 (no result: Lipid droplet)
O=C(Nc1ccc(S(=O)(=O)N2CCCC2)cc1)c1ccc([N+](=O)[O-])o1	NR3A LBD binder 27 (no result: Lipid droplet, NPR2 activator, GC-A act)
CCc1nc2ccc(C(=O)NC3CCN(Cc4ccccc4)CC3)cn2c1N(CC)Cc1cccc(Br)c1	none (no result: JMJD2C inh, NR3A LBD binder, Lipid droplet)
COc1ccc(C(=O)N/N=C/c2ccc(OC)c(COc3ccc(F)cc3)c2)cc1	none
CC(C)(C)C(=O)CSc1nnc(SCc2cccc3ccccc23)s1	none (no result: JMJD2C inh, NR3A LBD binder, aDG glyco up, Lipid droplet)
N=C1C(c2nc3ccccc3s2)=C(O)CN1C1CCCCC1	GC-A act 54
Cc1ccc2nc(-c3ccc(NC(=O)CN(c4ccccc4C)S(C)(=O)=O)cc3)sc2c1	NR3A LBD binder 15
O=[N+]([O-])c1ccccc1S(=O)(=O)N1CCC(c2cn3ccccc3n2)CC1	none (no result: JMJD2C inh, NR3A LBD binder, aDG glyco up, Lipid droplet)
O=C(/C=C/c1ccc(Cl)c([N+](=O)[O-])c1)Nc1ccc(NC(=O)c2ccco2)cc1	NR3A LBD binder 32.8
O=[N+]([O-])c1cccc(/C=N/Nc2nc(N3CCOCC3)nc(N3CCOCC3)n2)c1	none
CN1CCN(c2ccc3c(c2)Oc2ccccc2CN(Cc2cn(Cc4ccc(F)cc4)nn2)S3(=O)=O)CC1	none (no result: JMJD2C inh, NR3A LBD binder, aDG glyco up, Lipid droplet)
COc1ccccc1C(=O)NNC(=O)c1cccc(Cl)c1	none
CCCCNC(=O)C(=O)N/N=C/c1ccc(OCC(=O)Nc2cccc(OC)c2)c(OC)c1	NR3A LBD binder 11
O=C(NC(Cc1c[nH]c2ccccc12)C(=O)Nc1ccc(OC(F)(F)F)cc1)c1cccs1 (stereo not drawn)	NR3A LBD binder 33
Cc1[nH]n(-c2ccccc2)c(=O)c1N=Nc1cccc([N+](=O)[O-])c1	none (no result: Lipid droplet)
ClCCN1C2=NCCCN2c2ccccc21	none
Cc1ccc(NC(=O)CN2C(=O)NC(Cc3ccccc3)C2=O)cc1Cl (stereo not drawn)	NR3A LBD binder 15 (no result: Lipid droplet)
CCS(=O)(=O)C1=NN2C(=N)/C(=C\c3ccc(OCCOc4cccc(OC)c4)c(OC)c3)C(=O)N=C2S1	NR3A LBD binder 15 (no result: Lipid droplet)
CCOC(=O)CC[C@@]1(C(=O)OCC)C[C@@H](CC(=O)NCCCN2CCCC2=O)C(=O)N2CCCC=C21	none (no result: JMJD2C inh, NR3A LBD binder, aDG glyco up, Lipid droplet)
O=S1(=O)C=CCN1Cc1cn(Cc2cccc(Cl)c2)nn1	none (no result: JMJD2C inh, NR3A LBD binder, aDG glyco up, Lipid droplet)
CCc1ccc(NC(=O)C(C)OC(=O)c2cc(=O)[nH]c3ccc(S(=O)(=O)Nc4ccc(F)cc4)cc23)cc1 (stereo not drawn)	NR3A LBD binder 13 (no result: Lipid droplet)
C[C@@H]1CN([C@@H](C)CO)C(=O)CCCn2cc(nn2)CO[C@H]1CN(C)C(=O)Nc1cccc(F)c1	none (no result: JMJD2C inh, NR3A LBD binder, aDG glyco up, Lipid droplet)
Cc1cc(-c2onc(C)c2C(=O)Nc2ccc(C(F)(F)F)cc2)no1	none
CCCC[C@H]1C2CC(OC(=O)Nc3cccc(F)c3)C(C2)[C@H]2CCCCN21 (stereo partly drawn)	none (no result: JMJD2C inh, NR3A LBD binder, aDG glyco up, Lipid droplet)
CC(C)(C)n1ncc2c(=O)n(Cc3c(F)cccc3Cl)cnc21	NPR2 activator 40 (no result: Lipid droplet)
Clc1cccc(/C=N/Nc2ncnc3ccccc23)c1	NR3A LBD binder 14 (no result: Lipid droplet)
O=C(O)c1cc(O)c2c(c1)[C@@H]([C@H]1c3cc(C(=O)O)cc(O)c3C(=O)c3c(O[C@@H]4O[C@H](CO)[C@@H](O)[C@H](O)[C@H]4O)cccc31)c1cccc(OC3O[C@H](CO)[C@@H](O)[C@H](O)[C@H]3O)c1C2=O (stereo partly drawn)	none (no result: Lipid droplet)
Cc1cnc(C(=O)OCC(=O)Nc2ccccc2[N+](=O)[O-])cn1	NR3A LBD binder 11 (no result: Lipid droplet)
COc1cc(NC(=O)c2cc3cccc(OC)c3o2)cc(C(=O)Nc2cccc(C(F)(F)F)c2)c1	NR3A LBD binder 11.7
